{
  "source": "ChEMBL document CHEMBL6121022",
  "about": "“Cytotoxic and Noncytotoxic Steroidal Constituents of Cryptolepis dubia” (J Nat Prod, 2025)",
  "key": {"HT-29": {"test_system": "HT-29", "experiment": "Cytotoxicity against human HT-29 cells assessed as inhibition of cell viability incubated for 72 hrs by celltiter-blue cell viability assay", "assay_type": "functional, cell-based", "details": "HT-29, 72 h", "in_short": "(§1)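 Cells grown in RPMI 1640 or DMEM with 10% FBS, penicillin 100 units/mL and streptomycin 100 μg/mL. Treated with compounds for 72 h; vehicle negative control, paclitaxel positive control. Viability read by CellTiter-Blue absorbance. IC50 relative to vehicle control by nonlinear regression; triplicate measurements, representative of three independent experiments.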"}, "MDA-MB-231": {"test_system": "MDA-MB-231", "experiment": "Cytotoxicity against human MDA-MB-231 cells assessed as inhibition of cell viability incubated for 72 hrs by celltiter-blue cell viability assay", "assay_type": "functional, cell-based", "details": "MDA-MB-231, 72 h", "in_short": "as §1"}, "OVCAR-3": {"test_system": "OVCAR-3", "experiment": "Cytotoxicity against human OVCAR-3 cells assessed as inhibition of cell viability incubated for 72 hrs by celltiter-blue cell viability assay", "assay_type": "functional, cell-based", "details": "OVCAR-3, 72 h", "in_short": "as §1"}, "OVCAR-5": {"test_system": "OVCAR-5", "experiment": "Cytotoxicity against human OVCAR-5 cells assessed as inhibition of cell viability incubated for 72 hrs by celltiter-blue cell viability assay", "assay_type": "functional, cell-based", "details": "OVCAR-5, 72 h", "in_short": "as §1"}, "MDA-MB-435": {"test_system": "MDA-MB-435", "experiment": "Cytotoxicity against human MDA-MB-435 cells assessed as inhibition of cell viability incubated for 72 hrs by celltiter-blue cell viability assay", "assay_type": "functional, cell-based", "details": "MDA-MB-435, 72 h", "in_short": "as §1"}, "[1]": {"experiment": "Inhibition of Na+/K+-ATPase (unknown origin) by luminescent ADP detection assay", "parameters": "species or system Homo sapiens", "in_short": "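NKA activity read as ADP formed, by luminescent ADP detection (ADP-Glo Max). IC50 is the concentration giving 50% inhibition of NKA activity. In vitro measurements were run in triplicate and are representative of three independent experiments.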"}},
  "data": [
    {"smiles": "CO[C@H]1C[C@H](O[C@H]2CC[C@@]3(C)[C@@H](C2)C[C@@H]2O[C@]24[C@@H]3[C@H](OC(C)=O)C(=O)[C@]2(C)[C@@H](C3=CC(=O)OC3)CC[C@]42O)O[C@@H](C)[C@@H]1OC(C)=O", "values": [
      {"measurement": "IC50", "setting": "HT-29", "value": "> 10", "unit": "µM"},
      {"measurement": "IC50", "setting": "MDA-MB-231", "value": "> 10", "unit": "µM"},
      {"measurement": "IC50", "setting": "OVCAR-3", "value": "> 10", "unit": "µM"},
      {"measurement": "IC50", "setting": "OVCAR-5", "value": "> 10", "unit": "µM"},
      {"measurement": "IC50", "setting": "MDA-MB-435", "value": "> 10", "unit": "µM"},
      {"measurement": "IC50", "setting": "[1]", "value": "> 100", "unit": "µM"}
    ]},
    {"smiles": "C[C@H]1O[C@@H](O[C@H]2[C@@H](O)C[C@H](O[C@H]3[C@@H](O)C[C@H](O[C@H]4CC[C@@]5(C)[C@H](CC[C@@H]6[C@@H]5CC[C@]5(C)[C@@H](C7=CC(=O)OC7)CC[C@]65O)C4)O[C@@H]3C)O[C@@H]2C)C[C@H](O)[C@@H]1O", "note": "[DIGITOXIN]", "values": [
      {"measurement": "IC50", "setting": "[1]", "value": 0.46, "unit": "µM"}
    ]},
    {"smiles": "C[C@]12CC[C@H]3[C@@H](C=CC4=CC(=O)[C@H](O)C[C@@]43C)[C@@H]1CC[C@@H]2C(=O)O", "values": [
      {"measurement": "IC50", "setting": "HT-29", "value": "> 10", "unit": "µM"},
      {"measurement": "IC50", "setting": "MDA-MB-231", "value": "> 10", "unit": "µM"},
      {"measurement": "IC50", "setting": "OVCAR-3", "value": "> 10", "unit": "µM"},
      {"measurement": "IC50", "setting": "OVCAR-5", "value": "> 10", "unit": "µM"},
      {"measurement": "IC50", "setting": "MDA-MB-435", "value": "> 10", "unit": "µM"},
      {"measurement": "IC50", "setting": "[1]", "value": "> 100", "unit": "µM"}
    ]},
    {"smiles": "CO[C@H]1C[C@H](O[C@H]2CC[C@@]3(C)[C@@H](C2)C[C@@H]2O[C@]24[C@@H]3[C@H](O)C(=O)[C@]2(C)[C@H](C3=CC(=O)OC3)CC[C@]42O)O[C@@H](C)[C@@H]1O", "values": [
      {"measurement": "IC50", "setting": "HT-29", "value": "> 10", "unit": "µM"},
      {"measurement": "IC50", "setting": "MDA-MB-231", "value": "> 10", "unit": "µM"},
      {"measurement": "IC50", "setting": "OVCAR-3", "value": 7, "unit": "µM"},
      {"measurement": "IC50", "setting": "OVCAR-5", "value": "> 10", "unit": "µM"},
      {"measurement": "IC50", "setting": "MDA-MB-435", "value": "> 10", "unit": "µM"},
      {"measurement": "IC50", "setting": "[1]", "value": 40, "unit": "µM"}
    ]},
    {"smiles": "CC(=O)O[C@H]1C(=O)[C@@]2(C)[C@H]([C@H](OC(=O)c3ccccc3)[C@]3(O)C[C@H](OC(=O)[C@H](O)[C@@H](NC(=O)c4ccccc4)c4ccccc4)C(C)=C1C3(C)C)[C@]1(OC(C)=O)CO[C@@H]1C[C@@H]2O", "note": "[PACLITAXEL]", "values": [
      {"measurement": "IC50", "setting": "HT-29", "value": 0.0034, "unit": "µM"}
    ]},
    {"smiles": "C[C@]12CC[C@H]3[C@@H](C=CC4=CC(=O)[C@H](O)C[C@@]43C)[C@@H]1CC[C@@H]2C(=O)CO", "values": [
      {"measurement": "IC50", "setting": "HT-29", "value": "> 10", "unit": "µM"},
      {"measurement": "IC50", "setting": "MDA-MB-231", "value": "> 10", "unit": "µM"},
      {"measurement": "IC50", "setting": "OVCAR-3", "value": "> 10", "unit": "µM"},
      {"measurement": "IC50", "setting": "OVCAR-5", "value": "> 10", "unit": "µM"},
      {"measurement": "IC50", "setting": "MDA-MB-435", "value": "> 10", "unit": "µM"}
    ]}
  ]
}
